Calls of active or inactive are those of the source. The calls are words filed in the database; no cut-off is given here. Where a SMILES comes first, the peptide text is derived from it. Bridges are numbered along the chain shown (N, C = ends).
Key:
[1] = molecular target: Proprotein convertase subtilisin/kexin type 5 (Homo sapiens) (UniProt Q92824); experiment: Inhibition of recombinant soluble human PC5 using pyroGlu-Arg-Thr-Lys-Arg-methyl-coumaryl-7-amide as substrate measured after 1 hr
Furin [2] = molecular target: T1, Furin (Homo sapiens, UniProt P09958); experiment: Potency index, ratio of CF1 Ki to test compound Ki for recombinant soluble human furin using pyroGlu-Arg-Thr-Lys-Arg-methyl-coumaryl-7-amide as substrate measured after 1 hr
T1 sequence (P09958 whole entry): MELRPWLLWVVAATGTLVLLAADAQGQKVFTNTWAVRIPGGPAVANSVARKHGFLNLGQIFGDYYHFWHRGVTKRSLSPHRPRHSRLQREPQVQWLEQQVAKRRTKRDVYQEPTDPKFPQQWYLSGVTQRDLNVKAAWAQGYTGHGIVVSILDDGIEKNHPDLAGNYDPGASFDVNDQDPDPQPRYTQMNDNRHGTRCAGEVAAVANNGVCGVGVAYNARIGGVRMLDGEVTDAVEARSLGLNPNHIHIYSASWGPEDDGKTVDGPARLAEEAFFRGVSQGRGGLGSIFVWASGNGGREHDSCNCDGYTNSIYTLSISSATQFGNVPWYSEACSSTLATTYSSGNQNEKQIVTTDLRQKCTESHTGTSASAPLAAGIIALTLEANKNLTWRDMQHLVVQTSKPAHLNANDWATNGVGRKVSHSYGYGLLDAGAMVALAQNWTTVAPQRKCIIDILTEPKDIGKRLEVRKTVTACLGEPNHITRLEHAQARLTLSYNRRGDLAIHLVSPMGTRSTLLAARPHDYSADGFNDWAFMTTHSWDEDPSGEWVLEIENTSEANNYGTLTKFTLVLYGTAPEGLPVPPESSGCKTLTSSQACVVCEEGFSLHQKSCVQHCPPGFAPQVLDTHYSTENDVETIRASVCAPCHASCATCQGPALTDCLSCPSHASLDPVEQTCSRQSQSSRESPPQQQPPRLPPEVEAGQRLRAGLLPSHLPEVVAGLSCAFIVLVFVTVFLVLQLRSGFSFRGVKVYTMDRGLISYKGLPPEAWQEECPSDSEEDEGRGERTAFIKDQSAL

[3] = molecular target: T2, Proprotein convertase subtilisin/kexin type 7 (Homo sapiens) (UniProt Q16549); experiment: Inhibition of recombinant soluble human PC7 using pyroGlu-Arg-Thr-Lys-Arg-methyl-coumaryl-7-amide as substrate measured after 1 hr
T2 sequence (whole entry): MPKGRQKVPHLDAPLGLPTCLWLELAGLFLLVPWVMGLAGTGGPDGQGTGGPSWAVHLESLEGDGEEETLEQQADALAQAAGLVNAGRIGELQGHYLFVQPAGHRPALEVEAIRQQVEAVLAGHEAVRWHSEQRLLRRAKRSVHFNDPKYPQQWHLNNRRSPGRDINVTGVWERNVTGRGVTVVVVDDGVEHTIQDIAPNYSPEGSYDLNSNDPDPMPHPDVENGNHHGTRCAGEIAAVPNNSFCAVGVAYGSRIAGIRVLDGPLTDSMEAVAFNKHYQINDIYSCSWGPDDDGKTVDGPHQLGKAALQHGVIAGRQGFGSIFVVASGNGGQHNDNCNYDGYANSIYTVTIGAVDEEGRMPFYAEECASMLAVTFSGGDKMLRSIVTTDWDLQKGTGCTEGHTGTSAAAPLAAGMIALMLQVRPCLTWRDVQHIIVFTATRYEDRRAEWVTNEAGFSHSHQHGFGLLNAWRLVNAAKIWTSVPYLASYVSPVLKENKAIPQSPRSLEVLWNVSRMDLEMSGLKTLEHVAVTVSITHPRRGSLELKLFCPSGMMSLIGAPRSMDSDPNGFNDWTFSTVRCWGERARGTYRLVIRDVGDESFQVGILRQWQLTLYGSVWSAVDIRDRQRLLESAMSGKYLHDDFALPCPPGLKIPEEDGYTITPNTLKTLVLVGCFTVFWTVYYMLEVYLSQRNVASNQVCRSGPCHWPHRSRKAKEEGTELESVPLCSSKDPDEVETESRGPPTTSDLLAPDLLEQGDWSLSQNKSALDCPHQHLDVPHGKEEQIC

Furin [4] = molecular target: T1, Furin; experiment: Inhibition of recombinant soluble human furin using pyroGlu-Arg-Thr-Lys-Arg-methyl-coumaryl-7-amide as substrate measured after 1 hr
Outline: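 Soluble human recombinant furin was tested in a competitive kinetic assay. Ki is reported as the mean ± SD of at least two independent experiments.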

[5] = molecular target: T3, Proprotein convertase subtilisin/kexin type 6 (Homo sapiens) (UniProt P29122); experiment: Inhibition of recombinant soluble human PACE4 using pyroGlu-Arg-Thr-Lys-Arg-methyl-coumaryl-7-amide as substrate measured after 1 hr
T3 sequence (whole entry): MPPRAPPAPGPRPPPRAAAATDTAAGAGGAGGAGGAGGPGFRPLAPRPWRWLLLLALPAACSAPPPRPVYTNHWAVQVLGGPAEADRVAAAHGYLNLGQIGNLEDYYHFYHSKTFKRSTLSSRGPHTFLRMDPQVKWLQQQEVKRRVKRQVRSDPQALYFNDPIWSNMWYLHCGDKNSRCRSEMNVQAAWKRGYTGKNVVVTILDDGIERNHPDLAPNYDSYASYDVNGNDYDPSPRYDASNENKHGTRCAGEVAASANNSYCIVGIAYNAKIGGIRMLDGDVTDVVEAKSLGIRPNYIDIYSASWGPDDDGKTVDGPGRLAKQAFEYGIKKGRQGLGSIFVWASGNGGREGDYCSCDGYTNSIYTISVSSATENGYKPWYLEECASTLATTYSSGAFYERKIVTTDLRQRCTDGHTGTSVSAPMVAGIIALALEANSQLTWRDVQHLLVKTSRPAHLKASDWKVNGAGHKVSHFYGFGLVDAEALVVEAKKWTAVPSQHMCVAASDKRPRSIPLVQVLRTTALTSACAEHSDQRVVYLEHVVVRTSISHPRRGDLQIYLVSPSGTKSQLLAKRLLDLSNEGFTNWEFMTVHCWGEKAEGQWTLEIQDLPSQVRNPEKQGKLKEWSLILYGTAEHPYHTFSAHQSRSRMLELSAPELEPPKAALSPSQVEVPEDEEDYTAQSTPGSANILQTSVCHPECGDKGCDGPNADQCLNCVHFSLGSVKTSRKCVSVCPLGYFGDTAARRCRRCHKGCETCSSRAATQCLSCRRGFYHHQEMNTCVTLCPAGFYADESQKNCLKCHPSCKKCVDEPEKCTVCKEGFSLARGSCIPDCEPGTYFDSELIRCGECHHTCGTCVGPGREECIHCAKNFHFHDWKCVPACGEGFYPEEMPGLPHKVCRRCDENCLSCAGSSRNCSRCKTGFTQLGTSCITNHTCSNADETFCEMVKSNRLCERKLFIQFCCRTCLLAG

[6] = Half life in CD1 mouse plasma by LC-MS/MS analysis; type: ADME, cell-free; settings: for half-life: CD1, mouse
Outline: (§1)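 Peptide incubated ex vivo in mouse plasma at 37 °C and sampled at several time points, using the ng/mL concentration range. Intact peptide quantified by high-resolution mass spectrometry and expressed as percentage remaining; t1/2 derived from the time course. Each time point run in triplicate; mean and mean ± SD reported.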

[7] = Stability of the compound in CD1 mouse plasma assessed as intact compound remaining measured after 2 mins by LC-MS/MS analysis; type: ADME, cell-free; settings: read-out: Stabilty; outline: as §1

Proprotein convertase subtilisin/kexin type 5 (Homo sapiens), sequence (Q92824 whole entry): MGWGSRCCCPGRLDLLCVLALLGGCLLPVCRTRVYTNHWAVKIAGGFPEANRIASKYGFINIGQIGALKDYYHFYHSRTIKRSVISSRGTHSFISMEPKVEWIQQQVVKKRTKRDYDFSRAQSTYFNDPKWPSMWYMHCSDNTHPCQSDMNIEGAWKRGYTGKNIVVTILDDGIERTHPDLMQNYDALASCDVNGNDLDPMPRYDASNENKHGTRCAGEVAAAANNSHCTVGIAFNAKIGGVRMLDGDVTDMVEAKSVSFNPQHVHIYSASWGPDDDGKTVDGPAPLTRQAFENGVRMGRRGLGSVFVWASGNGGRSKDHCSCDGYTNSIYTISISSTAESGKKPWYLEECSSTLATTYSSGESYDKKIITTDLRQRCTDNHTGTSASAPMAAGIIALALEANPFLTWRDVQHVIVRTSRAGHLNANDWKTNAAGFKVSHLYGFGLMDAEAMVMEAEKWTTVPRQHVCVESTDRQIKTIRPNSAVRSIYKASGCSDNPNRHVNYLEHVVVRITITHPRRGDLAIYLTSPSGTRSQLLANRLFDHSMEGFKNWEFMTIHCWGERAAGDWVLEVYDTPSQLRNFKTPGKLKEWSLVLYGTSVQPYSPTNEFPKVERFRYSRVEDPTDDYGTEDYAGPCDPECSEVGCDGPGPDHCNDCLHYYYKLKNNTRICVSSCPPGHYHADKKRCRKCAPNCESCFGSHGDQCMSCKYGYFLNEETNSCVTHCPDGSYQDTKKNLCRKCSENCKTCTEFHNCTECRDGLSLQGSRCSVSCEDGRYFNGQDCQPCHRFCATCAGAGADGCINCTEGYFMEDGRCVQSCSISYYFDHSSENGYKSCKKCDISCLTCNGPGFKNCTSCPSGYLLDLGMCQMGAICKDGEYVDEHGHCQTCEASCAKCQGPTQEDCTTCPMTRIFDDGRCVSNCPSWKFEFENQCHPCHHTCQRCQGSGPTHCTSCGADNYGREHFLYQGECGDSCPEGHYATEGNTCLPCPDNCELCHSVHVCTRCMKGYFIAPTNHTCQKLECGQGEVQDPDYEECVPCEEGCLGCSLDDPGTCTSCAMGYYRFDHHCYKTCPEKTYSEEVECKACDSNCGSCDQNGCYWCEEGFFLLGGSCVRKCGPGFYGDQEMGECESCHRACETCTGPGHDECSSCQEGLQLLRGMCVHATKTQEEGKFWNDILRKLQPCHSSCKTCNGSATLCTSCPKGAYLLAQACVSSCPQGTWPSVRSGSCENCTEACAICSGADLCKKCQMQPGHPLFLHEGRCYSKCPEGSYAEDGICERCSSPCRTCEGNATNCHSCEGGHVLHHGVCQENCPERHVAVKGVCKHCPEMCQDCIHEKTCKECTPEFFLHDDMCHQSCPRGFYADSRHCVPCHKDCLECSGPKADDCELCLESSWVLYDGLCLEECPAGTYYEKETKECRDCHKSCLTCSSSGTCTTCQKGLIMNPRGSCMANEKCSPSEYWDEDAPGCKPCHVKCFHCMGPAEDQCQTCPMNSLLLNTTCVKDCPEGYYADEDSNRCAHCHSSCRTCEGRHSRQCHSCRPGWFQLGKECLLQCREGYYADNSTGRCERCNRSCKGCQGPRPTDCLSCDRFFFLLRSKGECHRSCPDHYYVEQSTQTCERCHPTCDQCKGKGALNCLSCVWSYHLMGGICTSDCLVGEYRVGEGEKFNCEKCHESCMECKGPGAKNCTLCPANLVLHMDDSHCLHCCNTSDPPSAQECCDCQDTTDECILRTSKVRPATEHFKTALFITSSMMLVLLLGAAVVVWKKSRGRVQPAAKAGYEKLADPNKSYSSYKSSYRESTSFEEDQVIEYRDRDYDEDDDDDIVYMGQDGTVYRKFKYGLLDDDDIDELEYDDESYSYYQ

Compound	inhibition [1]	Ratio Ki (Furin [2])	inhibition [3]	Ki (Furin [4])	inhibition [5]	t1/2 ([6]; mouse)	half-life [6]	remaining at 2 min [7]
CC[C@H](C)[C@H](NC(=O)[C@H](CCCNC(=N)N)NC(=O)[C@H](C)NC(=O)[C@H](CCCNC(=N)N)NC(C)=O)C(=O)N[C@@H](CCCNC(=N)N)C(=O)N[C@@H](CCCCN)C(=O)N[C@@H](CCCCN)C(=O)N[C@@H](CCCNC(=N)N)C(=O)N[C@H](C(N)=O)[C@@H](C)O	Active	2	inactive	6 nM	Active	–	–	–
CC(=O)N[C@@H](CCCNC(=N)N)C(=O)N[C@@H](C)C(=O)N[C@@H](CCCNC(=N)N)C(=O)N[C@@H](CCCNC(=N)N)C(=O)N[C@@H](CCCNC(=N)N)C(=O)N[C@@H](CCCCN)C(=O)N[C@@H](CCCCN)C(=O)N[C@@H](CCCNC(=N)N)C(=O)N[C@H](C(N)=O)[C@@H](C)O	Active	–	inactive	15 nM	Active	212 s	–	–
CC(=O)N[C@@H](CCCNC(=N)N)C(=O)N[C@@H](C)C(=O)N[C@@H](Cc1ccccc1)C(=O)N[C@@H](CCCNC(=N)N)C(=O)N[C@@H](CCCNC(=N)N)C(=O)N[C@@H](CCCCN)C(=O)N[C@@H](CCCCN)C(=O)N[C@@H](CCCNC(=N)N)C(=O)N[C@H](C(N)=O)[C@@H](C)O	–	–	–	29 nM	–	–	12.6 s	–
CC[C@H](C)[C@H](NC(=O)[C@H](CCCNC(=N)N)NC(=O)[C@H](C)NC(=O)[C@@H]1CCCN1C(C)=O)C(=O)N[C@@H](CCCNC(=N)N)C(=O)N[C@@H](CCCCN)C(=O)N[C@@H](CCCCN)C(=O)N[C@@H](CCCNC(=N)N)C(=O)N[C@H](C(N)=O)[C@@H](C)O (Ac-PARIRKKRT-NH2)	–	–	–	8 nM	–	–	44.4 s	15%
CC(=O)N[C@@H](CCCNC(=N)N)C(=O)N[C@@H](Cc1ccccc1)C(=O)N[C@@H](CCCNC(=N)N)C(=O)N[C@@H](CCCNC(=N)N)C(=O)N[C@@H](CCCNC(=N)N)C(=O)N[C@@H](CCCCN)C(=O)N[C@@H](CCCCN)C(=O)N[C@@H](CCCNC(=N)N)C(=O)N[C@H](C(N)=O)[C@@H](C)O	–	–	–	23 nM	–	–	57.6 s	–
CC(=O)N[C@@H](Cc1ccccc1)C(=O)N[C@@H](C)C(=O)N[C@@H](CCCNC(=N)N)C(=O)N[C@@H](CCCNC(=N)N)C(=O)N[C@@H](CCCNC(=N)N)C(=O)N[C@@H](CCCCN)C(=O)N[C@@H](CCCCN)C(=O)N[C@@H](CCCNC(=N)N)C(=O)N[C@H](C(N)=O)[C@@H](C)O	–	–	–	14 nM	–	–	33.6 s	–
CC(=O)N[C@@H](CCCNC(=N)N)C(=O)N[C@@H](C)C(=O)N[C@@H](CCCNC(=N)N)C(=O)N[C@@H](CCCCN)C(=O)N[C@@H](CCCNC(=N)N)C(=O)N[C@@H](CCCCN)C(=O)N[C@@H](CCCCN)C(=O)N[C@@H](CCCNC(=N)N)C(=O)N[C@H](C(N)=O)[C@@H](C)O	–	2	–	7 nM	–	–	–	–
CC[C@H](NC(=O)[C@H](CCCNC(=N)N)NC(=O)[C@H](C)NC(=O)[C@H]1CCCN1C(C)=O)C(=O)N[C@@H](CCCNC(=N)N)C(=O)N[C@@H](CCCCN)C(=O)N[C@@H](CCCCN)C(=O)N[C@@H](CCCNC(=N)N)C(=O)N[C@H](C(N)=O)[C@@H](C)O	–	–	–	11 nM	–	–	66.6 s	25%
CC(=O)N[C@@H](CCCNC(=N)N)C(=O)N[C@@H](C)C(=O)N[C@@H](CCCNC(=N)N)C(=O)N[C@@H](Cc1ccccc1)C(=O)N[C@@H](CCCNC(=N)N)C(=O)N[C@@H](CCCCN)C(=O)N[C@@H](CCCCN)C(=O)N[C@@H](CCCNC(=N)N)C(=O)N[C@H](C(N)=O)[C@@H](C)O	Active	–	inactive	21 nM	Active	–	19.2 s	–
CC(=O)N[C@@H](CCCNC(=N)N)C(=O)N[C@@H](C)C(=O)N[C@@H](CCCNC(=N)N)C(=O)N[C@@H](CC(N)=O)C(=O)N[C@@H](CCCNC(=N)N)C(=O)N[C@@H](CCCCN)C(=O)N[C@@H](CCCCN)C(=O)N[C@@H](CCCNC(=N)N)C(=O)N[C@H](C(N)=O)[C@@H](C)O	Active	–	inactive	18 nM	Active	–	–	–
CC(=O)N[C@@H](CCCNC(=N)N)C(=O)N[C@@H](C)C(=O)N[C@@H](CCCNC(=N)N)C(=O)N[C@H](C(=O)N[C@@H](CCCNC(=N)N)C(=O)N[C@@H](CCCCN)C(=O)N[C@@H](CCCCN)C(=O)N[C@@H](CCCNC(=N)N)C(=O)N[C@H](C(N)=O)[C@@H](C)O)C(C)C	–	2	–	7 nM	–	–	–	–
CC(=O)N[C@@H](CCCNC(=N)N)C(=O)N[C@@H](C)C(=O)N[C@@H](CCCNC(=N)N)C(=O)N[C@@H](CCCNC(=N)N)C(=O)N[C@@H](CCCNC(=N)N)C(=O)N[C@@H](CCCCN)C(=O)N[C@@H](CCCCN)C(=O)NN(CCCNC(=N)N)CC(=O)N[C@@H](Cc1ccccc1)C(N)=O	–	–	–	2500 nM	–	–	155 s	–
CC(=O)N[C@@H](CCCNC(=N)N)C(=O)N[C@@H](C)C(=O)N[C@@H](CCCNC(=N)N)C(=O)N[C@H]1CCCCNC(=O)[C@H](CCCNC(=N)N)NC(=O)[C@H](CCCCN)NC(=O)[C@H](CCCCN)NC(=O)[C@H](CCCNC(=N)N)NC(=O)[C@H]([C@@H](C)O)NC1=O (Ac-RARKTRKKR; lactam 4-C)	–	–	–	2500 nM	–	–	–	–

Reference: ChEMBL document CHEMBL4680371, “Design and Structure-Activity Relationship of a Potent Furin Inhibitor Derived from Influenza Hemagglutinin” (ACS Med Chem Lett, 2021)
